# Results: ChEMBL document CHEMBL4334524, “Discovery of Highly Polar β-Homophenylalanine Derivatives as Nonsystemic Intestine-Targeted Dipeptidyl Peptidase IV Inhibitors” (J Med Chem, 2019)
# Activity calls are given as the source filed them. No cut-off for these calls is given here.
# How the values were obtained:
# [1] = Apparent permeability from apical to basolateral side in human Caco2 cells at 20 uM incubated for […] by LC-MS/MS analysis; type: ADME, cell-based; conditions: Caco-2
# [2] = Apparent permeability from basolateral to apical side in human Caco2 cells at 20 uM incubated for […] by LC-MS/MS analysis; type: ADME, cell-based; conditions: Caco-2
# Mus musculus [3] = assay: Inhibition of jejunum DPP4 in BALB/c mouse at 30 mg/kg, po after 8 hrs using Gly-Pro-7-AMC substrate by fluorescence based assay; type: functional, organism-based
# In short: (§1)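 Mice were dosed orally at 30 mg/kg and intestinal DPPIV activity was measured 8 h later in three intestinal segments. Activity is expressed relative to a vehicle control group, with n = 6 per group. Data are mean ± SEM, compared with control by Student's t-test.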
# Mus musculus [4] = assay: Inhibition of ileum DPP4 in BALB/c mouse at 30 mg/kg, po after 8 hrs using Gly-Pro-7-AMC substrate by fluorescence based assay; type: functional, organism-based; in short: as §1
# Mus musculus [5] = assay: Inhibition of colon DPP4 in BALB/c mouse at 30 mg/kg, po after 8 hrs using Gly-Pro-7-AMC substrate by fluorescence based assay; type: functional, organism-based; in short: as §1
# Dipeptidyl peptidase 4 = Dipeptidyl peptidase 4 (Mus musculus, UniProt P28843); assay: Inhibition of DPP4 in C57BL/6 mouse serum pre-incubated for 5 mins followed by Gly-Pro-7-AMC substrate addition by fluorescence based assay; type: cell-free
# Chain of Dipeptidyl peptidase 4 (P28843 whole entry): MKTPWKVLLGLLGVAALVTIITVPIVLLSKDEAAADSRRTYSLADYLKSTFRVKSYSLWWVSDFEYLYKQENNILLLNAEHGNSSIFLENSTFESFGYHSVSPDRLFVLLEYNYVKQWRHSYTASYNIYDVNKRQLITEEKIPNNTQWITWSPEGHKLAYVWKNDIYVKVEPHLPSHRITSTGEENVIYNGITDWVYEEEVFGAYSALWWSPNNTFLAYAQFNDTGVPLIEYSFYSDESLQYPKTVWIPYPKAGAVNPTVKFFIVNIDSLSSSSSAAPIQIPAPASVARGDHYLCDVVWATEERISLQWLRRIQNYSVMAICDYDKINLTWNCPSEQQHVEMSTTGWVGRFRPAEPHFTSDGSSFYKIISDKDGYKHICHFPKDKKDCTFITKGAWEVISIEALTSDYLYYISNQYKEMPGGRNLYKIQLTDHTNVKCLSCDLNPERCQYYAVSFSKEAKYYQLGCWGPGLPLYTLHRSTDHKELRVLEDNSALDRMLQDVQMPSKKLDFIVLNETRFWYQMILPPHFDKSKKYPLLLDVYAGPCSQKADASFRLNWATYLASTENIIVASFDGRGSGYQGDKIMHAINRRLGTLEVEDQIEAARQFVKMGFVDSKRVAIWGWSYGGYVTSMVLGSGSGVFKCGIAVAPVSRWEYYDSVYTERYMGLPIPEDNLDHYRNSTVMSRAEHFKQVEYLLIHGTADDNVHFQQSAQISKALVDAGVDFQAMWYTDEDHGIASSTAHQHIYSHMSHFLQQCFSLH
# [6] = Solubility in pH 6.8 buffer by nephelometry; type: physicochemical
# [7] = Solubility in pH 7.4 buffer by nephelometry; type: physicochemical
# [8] = Solubility in pH 7.0 buffer by nephelometry; type: physicochemical
# [9] = Efflux ratio in human Caco2 cells at 20 uM incubated for […] by LC-MS/MS analysis; type: ADME, cell-based; conditions: Caco-2
# [10] = Stability in human intestinal S9 fractions assessed as phase I and phase II enzymes-mediated generation of systemic metabolites at 0.1 uM incubated at 37 degC for 10 mins by LC-MS/MS analysis; type: ADME, subcellular, Intestine, S9 fraction; conditions: s9, 10 min
# [11] = Stability in mouse intestinal S9 fractions assessed as phase I and phase II enzymes-mediated generation of systemic metabolites at 0.1 uM incubated at 37 degC for 10 mins by LC-MS/MS analysis; type: ADME, subcellular, Intestine, S9 fraction; conditions: s9, 10 min
# [12] = Selectivity index, ratio of IC50 for recombinant human DPP8 to IC50 for inhibition of DPP4 in C57BL/6 mouse serum
# [13] = Selectivity index, ratio of IC50 for recombinant human DPP9 to IC50 for inhibition of DPP4 in C57BL/6 mouse serum
# HepG2 = assay: Cytotoxicity in human HepG2 cells assessed as reduction in cell viability up to 200 uM incubated for 24 hrs by MTT assay; type: cell-based; conditions: hepg2, 24 h
# HEK293 = assay: Cytotoxicity in HEK293 cells assessed as reduction in cell viability up to 200 uM incubated for 24 hrs by MTT assay; type: cell-based; conditions: human, hek293, 24 h
# Hepatocyte = assay: Cytotoxicity in mouse primary hepatocytes assessed as reduction in cell viability up to 200 uM incubated for 24 hrs by MTT assay; type: cell-based
# [14] = Toxicity in ICR mouse assessed as mouse survival at 1000 mg/kg, po administered as single dose after 4 days; conditions: in vivo, 96 h
# [15] = Toxicity in ICR mouse assessed as effect on body weight at 1000 mg/kg, po administered as single dose after 4 days; conditions: in vivo, 96 h
# [16] = Toxicity in ICR mouse assessed as effect on clinical parameters at 1000 mg/kg, po administered as single dose after 4 days; conditions: in vivo, 96 h
# [17] = Toxicity in ICR mouse assessed as effect on behavioral parameters at 1000 mg/kg, po administered as single dose after 4 days; conditions: in vivo, 96 h
SMILES,"Papp A→B at […], 20 µM [1] [×10⁻⁶ cm/s]","Papp B→A at […], 20 µM [2] [×10⁻⁶ cm/s]",IC50 (Dipeptidyl peptidase 4) [nM],solubility kinetic [6] [µM],solubility kinetic [7] [µM],solubility kinetic [8] [µM],"efflux ratio at […], 20 µM [9]",Stability [10],Stability [11],other results
N[C@@H](CC(=O)N1CCn2c(nnc2C(F)(F)F)C1)Cc1cc(F)c(F)cc1F [SITAGLIPTIN],0.25,12.2,–,–,–,–,–,–,–,inhibition (Mus musculus [3]): Active; inhibition (Mus musculus [4]): Active; inhibition (Mus musculus [5]): Active
C[N+](C)(C)CCNC(=O)COc1ccc2nc(C3(NC(=O)C[C@H](N)Cc4cc(F)c(F)cc4F)CCS(=O)(=O)CC3)sc2c1.O=C(O)C(F)(F)F.O=C([O-])C(F)(F)F,0.02,0.004,1.4,> 50,> 50,> 50,0.2,Stable,Stable,inhibition (Mus musculus [3]): Active; inhibition (Mus musculus [4]): Active; inhibition (Mus musculus [5]): Active
N[C@@H](CC(=O)NC1(c2nc3ccc(OCCCCCC(=O)NC[C@H](O)[C@@H](O)[C@@H](O)[C@H](O)CO)cc3s2)CCS(=O)(=O)CC1)Cc1cc(F)c(F)cc1F.O=C(O)C(F)(F)F,0.02,0.27,3.5,> 50,20 to 50,20 to 50,13,–,–,–
C[N+](C)(C)CCNC(=O)CCCCCCCCCCCOc1ccc2nc(C3(NC(=O)C[C@H](N)Cc4cc(F)c(F)cc4F)CCS(=O)(=O)CC3)sc2c1,–,–,116,–,–,–,–,–,–,–
C[N+](C)(C)CCNC(=O)CCCCCOc1ccc2nc(C3(NC(=O)C[C@H](N)Cc4cc(F)c(F)cc4F)CCS(=O)(=O)CC3)sc2c1.O=C(O)C(F)(F)F.O=C([O-])C(F)(F)F,0.02,0.11,3,> 50,> 50,> 50,6,–,–,–
N[C@@H](CC(=O)NC1(c2nc3ccc(OCC(=O)NCCS(=O)(=O)O)cc3s2)CCS(=O)(=O)CC1)Cc1cc(F)c(F)cc1F.O=C(O)C(F)(F)F,0.04,0.01,1.1,> 50,> 50,> 50,0.3,Stable,Stable,inhibition (Mus musculus [3]): Active; inhibition (Mus musculus [4]): Active; inhibition (Mus musculus [5]): Active; Ratio IC50 [12]: > 2000; Ratio IC50 [13]: > 2000; Activity (HepG2): Non-Toxic; Activity (HEK293): Non-Toxic; Activity (Hepatocyte): Non-Toxic; Activity [14]: Non-Toxic; Activity [15]: Non-Toxic; Activity [16]: Non-Toxic; Activity [17]: Non-Toxic
O=c1ccc2ccc(O)cc2o1 [UMBELLIFERONE],–,–,–,–,–,–,–,Unstable,Unstable,–
N[C@@H](CC(=O)NC1(c2nc3ccc(OCCCCCC(=O)NCCS(=O)(=O)O)cc3s2)CCS(=O)(=O)CC1)Cc1cc(F)c(F)cc1F.O=C(O)C(F)(F)F,0.002,0.59,2,20 to 50,> 50,> 50,295,–,–,–
C[C@]12CC[C@H]3[C@@H](CCC4=CC(=O)CC[C@@]43C)[C@@H]1CC[C@@H]2O [TESTOSTERONE],–,–,–,–,–,–,–,Unstable,Unstable,–
N[C@@H](CC(=O)NC1(c2nc3ccc(OCCCCCCCCCCCC(=O)NC[C@H](O)[C@@H](O)[C@@H](O)[C@H](O)CO)cc3s2)CCS(=O)(=O)CC1)Cc1cc(F)c(F)cc1F,–,–,168,–,–,–,–,–,–,–
N[C@@H](CC(=O)NC1(c2nc3ccc(OCC(=O)NC[C@H](O)[C@@H](O)[C@@H](O)[C@H](O)CO)cc3s2)CCS(=O)(=O)CC1)Cc1cc(F)c(F)cc1F.O=C(O)C(F)(F)F,0.02,0.001,2.2,> 50,> 50,> 50,0.05,–,–,–
N[C@@H](CC(=O)NC1(c2nc3ccc(OCCCCCCCCCCCC(=O)NCCS(=O)(=O)O)cc3s2)CCS(=O)(=O)CC1)Cc1cc(F)c(F)cc1F,–,–,81.8,–,–,–,–,–,–,–
